High-throughput results: PubChem BioAssay, several laboratories
An excerpt weighted towards active compounds, which were near 11% of everything screened.
Diaph act CS = compounds boosting diaphorase resazurin reduction – biochemical, uHTS, resorufin fluorescence, counter-screen for diaphorase-coupled primary assays, primary screen. Diaphorase/resazurin coupled assay, 16 min; stronger effect = higher value; 1 = vehicle wells, 0 = NADH-free wells. activation factor at 20 µM. 190,000 compounds, 0.005% hits. AID 1229, 2008;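 active = diaphorase activity raised at least twofold by the compound at 20 µM; inactive = activation factor below 2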
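Measured by – red resorufin fluorescence at 544/590 nm excitation/emission · Test system – Clostridium kluyveri diaphorase, purified enzyme · Incubation – reaction time 16 min, room temperature · Buffer or medium – 50 mM HEPES pH 7.4 with 4.542 mM MgCl2, 0.005% Tween 20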
G6PDH CS = L. mesenteroides G6PDH inhibitors, counter-screen for G6PDH-coupled screening assays, biochemical, Leuconostoc mesenteroides enzyme; Purified L. mesenteroides G6PDH, diaphorase/resazurin coupled fluorescence, 45 min; inhibition, % at 5 µM; 200,000 compounds, 0.12% hits; AID 1020, 2008
Diaphorase inh = diaphorase inhibitors and chemical oxidizers, primary screen, counter-screen for diaphorase-coupled primary assays, biochemical, uHTS, resorufin fluorescence; 190,000 compounds, 0.69% hits; diaphorase resazurin-to-resorufin fluorescence, NADH, 16 min; bacterial (C. kluyveri) enzyme, not human; inhibition, % at 20 µM;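 active = primary screen inhibition at 20 µM above a set limit, cut at about 50% in these data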;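 also: plate controls were DMSO with full reaction for no effect and wells lacking NADH for full effect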
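Test system: diaphorase enzyme from Clostridium kluyveri; amount: diaphorase at 0.14 U/mL in enzyme working solution; detection: fluorescence of resorufin formed from resazurin, Ex 544/Em 590 nm; times: reaction incubation of 16 min at room temperature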
L major viab = Leishmania major promastigote growth inhibition, primary screen. Leishmania major promastigotes, resazurin fluorescence viability. inhibition, % at 10 µM. 200,000 compounds, 9% hits. AID 1063, 2008;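 also: promastigotes grown with compound for 44 hours at 28 °C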
WT yeast gro inh = growth inhibition of WT strain, primary screen, mitochondrial fusion inhibitor project, WT and mutant strains, chemical genetic. AID 1362, 2008. mitochondrial fusion phenotypic screen. 190,000 compounds, 2.1% hits. inhibition, % at 10 µM; in the data active = inhibition above about 58%; tested in S. cerevisiae
An asterisk follows results filed as active; . = no result given. Rule as the data show it, unless noted: active = inhibition above about 50%; inactive = the rest.

SMILES	Diaph act CS	G6PDH CS	Diaphorase inh	L major viab	WT yeast gro inh
Cc1ccccc1N(CC(=O)N/N=C/c1ccc(N(C)C)cc1)C(=O)c1ccccc1	0.8	18	22	99*	1
O=C1C(=O)N(CCc2c[nH]c3ccccc23)C(c2cccnc2)/C1=C(/O)c1ccccc1 (centres undefined)	1	3	5	-11	-9
COc1ccc(N/C=C\C(=O)c2ccc3c(c2)OCO3)cc1OC	0.9	6	9	88*	5
C[N+]1(CC(=O)Nc2ccccc2Cl)CCN(C(=O)c2cccs2)CC1	0.9	12	9	-3	-25
CCN(CC)C(=O)c1sc(NC(=O)Cc2ccc(OC)cc2)c(C#N)c1C	1	6	4	85*	8
COC(=O)/C(=C\c1c[nH]c2ccccc12)NC(C)=O	1.1	2	-6	-1	18
CCCCCC/C(=N/O)c1ccccn1	1	-4	3	91*	2
COc1cc(/C=C/C(=O)c2ccc(NS(=O)(=O)c3ccc(C)cc3)cc2)cc(OC)c1O	0.7	-15	29	82*	7
Cn1c(C(=O)NCCN2CCOCC2)cc2c(=O)n(C)c3ccccc3c21	0.8	10	20	8	-6
CCC(=Nc1ccc(N)cc1)C1=C(O)C(C(=O)OC)C(C)(C)CC1=O (centres undefined)	0.7	5	26	-1	18
C[N+](C)(C)CCCNC(=O)c1ccc(/C=N/O)nc1	1	18	3	-8	1
COc1ccc(CCNC(=O)C2CCC(CNS(=O)(=O)c3ccccc3)CC2)cc1OC (centres undefined)	0.9	1	12	2	8
O=c1[nH]c(=O)n(Cc2ccccc2)c2c1CCC2	1	-3	-4	3	-31
CCOC(=O)c1cccc(NC(=O)CN(c2ccc(C)cc2)S(=O)(=O)c2c(C)n[nH]c2C)c1	0.7	-4	26	8	3
CCOC(=O)c1sc(NC(=O)CSc2n[nH]c(-c3ccccc3)n2)c(C#N)c1C	0.7	-30	27	-5	77*
O=C(Nc1ccccc1N1CCCC1)c1cc2ccccc2o1	0.9	-1	10	19	37
Cc1ccc(-n2c(O)c(C=Nc3ccccc3-c3n[nH]c(=S)[nH]c3=O)c3ccccc3c2=O)cc1C	0.2	3	76*	-6	1
O=C(C1CC1c1ccccc1)N1CCN(c2cccc(Cl)c2)CC1 (centres undefined)	0.9	7	14	4	77*
Cc1ccc(C(=O)CC(=O)COc2ccc(Cl)cc2C)cc1	1	-8	-1	91*	4
Cc1ccc(C2C(C#N)=C(N)N(c3ncn[nH]3)C3=C2C(=O)CC(C)(C)C3)cc1 (centres undefined)	0.9	8	12	-3	-4
CCOC(=O)c1cc(-c2ccncc2)nc2c1c(C)nn2-c1ccccn1	.	.	.	100*	44
Cc1onc(-c2ccccc2Cl)c1C(=O)OCC(=O)N1CCCc2ccccc21	0.8	0	19	14	21
CCC(CC)C(=O)Nc1ccc(C(=O)Nc2cc(C)on2)cc1	0.9	-2	6	-5	-2
Cc1ccc(NC(=O)Cc2ccc3c(c2)CCCC3)cc1C	0.7	-6	33	1	19
CCOC(=O)c1ccc(NC(=O)CSc2nc3c(c(=O)n2CC)SC(C)C3)cc1 (centres undefined)	0.7	-39	32	53*	0
Cc1noc2c1C(c1ccc(N(C)C)cc1)C1=C(CC(C)(C)CC1=O)N2 (centres undefined)	0.8	5	22	4	0
COCCNC(=S)N(CCc1c(C)[nH]c2ccc(Cl)cc12)Cc1cccs1	0.8	6	16	53*	74*
O=C(O)c1ccc(Nc2nc(-c3cc4ccccc4oc3=O)cs2)cc1O	0.1	2	88*	1	11
CCOC(=O)C1CCCN(Cc2nc(N)nc(Nc3ccc(Cl)cc3)n2)C1 (centres undefined)	0.9	-1	14	71*	8
